Experimental data taken from ChEMBL document CHEMBL4732238, “Synthesis, biological evaluation, and structure-activity relationships of new tubulin polymerization inhibitors based on 5-amino-1,2,4-triazole scaffold” (Bioorg Med Chem Lett, 2021).

How the values were obtained:
MCF7 [1] = assay: Antiproliferative activity against human MCF7 cells assessed as cell growth inhibition at 100 uM by MTT assay relative to control; assay type: functional; settings: read-out: GI
Outline: (§1)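 Five human lines (MCF-7, HeLa, A549, PC-3, Panc-1) exposed to a single 100 μM concentration. Viability read by MTT. Results expressed as […] versus untreated control cells.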

A549 = assay: Antiproliferative activity against human A549 cells assessed as cell growth inhibition at 100 uM by MTT assay relative to control; assay type: functional; settings: read-out: GI; outline: as §1
PC-3 = assay: Antiproliferative activity against human PC-3 cells assessed as cell growth inhibition at 100 uM by MTT assay relative to control; assay type: functional; settings: read-out: GI; outline: as §1
HeLa [2] = assay: Antiproliferative activity against human HeLa cells assessed as cell growth inhibition at 100 uM by MTT assay relative to control; assay type: functional; settings: read-out: GI; outline: as §1
PANC-1 [3] = assay: Antiproliferative activity against human PANC-1 cells assessed as cell growth inhibition at 100 uM by MTT assay relative to control; assay type: functional; settings: read-out: GI; outline: as §1
MCF7 [4] = assay: Antiproliferative activity against human MCF7 cells assessed as cell growth inhibition by MTT assay; assay type: functional, cell-based
Outline: (§2)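 MTT antiproliferation readout. […] Mean ± SD from three independent experiments.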

Tubulin (Homo sapiens) = Tubulin (Homo sapiens) (UniProt P68371+Q9H4B7+P0DPH7+P68366+Q13509+Q71U36+P04350+Q3ZCM7+P07437+P68363+Q9BQE3+Q6PEY2+Q13885+Q9BVA1+Q9BUF5); assay: Inhibition of tubulin (unknown origin) polymerization at 10 uM measured every 1 min over 20 mins by fluorescence assay relative to control; assay type: protein-complex assay
Outline: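 Tubulin in reaction buffer incubated at 37 °C with test agent at final 10 μM; control 1% DMSO. Polymerization followed at 340 nm, read every minute over 20 min. Run three times.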

K562 = assay: Antiproliferative activity against human K562 cells assessed as cell growth inhibition by MTT assay; assay type: functional, cell-based
HeLa [5] = assay: Antiproliferative activity against human HeLa cells assessed as cell growth inhibition by MTT assay; assay type: functional, cell-based; outline: as §2
PANC-1 [6] = assay: Antiproliferative activity against human PANC-1 cells assessed as cell growth inhibition by MTT assay; assay type: functional, cell-based; outline: as §2

SMILES	inhibition of growth at 100 µM (MCF7 [1]) [%]	inhibition of growth at 100 µM (A549) [%]	inhibition of growth at 100 µM (PC-3) [%]	inhibition of growth at 100 µM (HeLa [2]) [%]	inhibition of growth at 100 µM (PANC-1 [3]) [%]	IC50 (MCF7 [4]) [µM]	inhibition (Tubulin (Homo sapiens)) [%]	IC50 (K562) [µM]	IC50 (HeLa [5]) [µM]	IC50 (PANC-1 [6]) [µM]
CCc1ccc(NC(=O)Cn2nc(-c3cc(OC)c(OC)c(OC)c3)nc2N)cc1	31	27	40	12	–	–	–	–	–	–
COc1cc(-c2nc(N)n(CC(=O)Nc3ccc(C)c(C)c3)n2)cc(OC)c1OC	32	29	–	20	32	–	–	–	–	–
COc1cc(-c2nc(N)n(CC(=O)c3ccc(C)cc3)n2)cc(OC)c1OC	53	–	35	70	17	53	42	33	54	> 100
COc1cc(-c2nc(N)n(Cc3ccccc3F)n2)cc(OC)c1OC	33	24	35	33	5	–	–	–	–	–
COc1cc(-c2nc(N)n(Cc3ccc([N+](=O)[O-])cc3)n2)cc(OC)c1OC	52	13	21	58	53	82.1	–	> 100	57.2	> 100
COc1ccc(NC(=O)Cn2nc(-c3cc(OC)c(OC)c(OC)c3)nc2N)cc1OC	12	22	42	41	14	–	–	–	–	–
COc1cccc(C(=O)Cn2nc(-c3cc(OC)c(OC)c(OC)c3)nc2N)c1	30	20	37	27	–	–	–	–	–	–
COc1cc(-c2nc(N)n(CC(=O)c3ccc(Br)cc3)n2)cc(OC)c1OC	27	12	38	41	6	–	–	–	–	–
COc1cc(-c2nc(N)n(Cc3cc(OC(F)(F)F)cc(OC(F)(F)F)c3)n2)cc(OC)c1OC	55	6	36	73	71	> 100	–	31.5	53.1	73
COc1cc(-c2nc(N)n(CC(=O)Nc3ccc(C)cc3)n2)cc(OC)c1OC	–	–	31	35	5	–	–	–	–	–
COc1cc(-c2nc(N)n(CC(=O)Nc3c(C)cc(C)cc3C)n2)cc(OC)c1OC	34	16	50	49	32	–	–	–	–	–
COc1cc(-c2nc(N)n(Cc3ccc(Cl)cc3)n2)cc(OC)c1OC	49	38	48	55	39	–	–	–	–	–
COc1cc(-c2nc(N)n(CC(=O)Nc3ccc(N(C)C)cc3)n2)cc(OC)c1OC	14	7	–	29	–	–	–	–	–	–
COc1cc(-c2nc(N)n(CC(=O)c3cccc(Br)c3)n2)cc(OC)c1OC	59	35	–	66	51	68.4	–	> 100	58.2	79.6
COc1cc(-c2nc(N)n(Cc3ccc(F)cc3)n2)cc(OC)c1OC	34	42	41	28	7	–	–	–	–	–
